The target of series [1] is T1, Grx1 (Homo sapiens, UniProt P35754).
T1 sequence (P35754 1-106): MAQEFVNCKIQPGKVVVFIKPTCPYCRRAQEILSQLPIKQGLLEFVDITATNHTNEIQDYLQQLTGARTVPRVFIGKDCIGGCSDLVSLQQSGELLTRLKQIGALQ
As to the kind of experiment: Grx1 de-glutathionylation enzyme assay. It is filed as biochemical. In a few lines:
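Coupled assay: Grx1 (40 ng) reduces Cys-SSG (100 μM), and glutathione reductase recycles the resulting GSSG while oxidising NADPH. Buffer was 0.1 M phosphate pH 7.4 with 1 mM EDTA, BSA, 0.2 mM NADPH, yeast GR (4 units) and 0.25 mM GSH. Grx1 was incubated with peptide at 10–200 μM. NADPH loss was followed at 340 nm. Initial rates were converted to percent inhibition, and values are mean ± SD, n=3 independent experiments.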

Series [2] addresses T2, Trx1 (Homo sapiens, UniProt P10599).
T2 sequence (P10599 1-105): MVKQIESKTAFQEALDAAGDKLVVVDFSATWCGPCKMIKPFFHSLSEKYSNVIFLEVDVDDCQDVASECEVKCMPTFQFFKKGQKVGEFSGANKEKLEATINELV
As to the kind of experiment: Phage display selection. It is filed as binding. Conditions: trial 3; bait Trx1; elution with 1GP3; three rounds of bio-panning; DTT 1 mM.

The target in series [3] is T1, Grx1. The series is described as follows: Phage display selection. It is filed as binding. Conditions: trial 2; bait Grx1; elution with 1GP3; three rounds of bio-panning; DTT 1 mM.
The conditions of series [4]: not told.
In the next series the test system is human Grx1. Conditions: ref [53]; cited from earlier work.
The next series has as its system Trx1-Ask1 interaction. As to the kind of experiment: Co-immunoprecipitation of Ask1 and Trx1 in cells. The series is classed as cell-based. Conditions: MDA-MB-231 cells, 6 h; co-IP.
The subject of the next series is Ask1. The series is described as follows: Ask1 phosphorylation, Western blotting. The series is classed as cell-based. Conditions: MDA-MB-231 cells, 6 h. In short, it runs like this:
(§1)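 MDA-MB-231 cells in 6 cm dishes were exposed to the test peptide, a TAT-only peptide, a scrambled-order (reverse) TAT peptide or a reference Trx1 inhibitor at 37 °C for 6 h. Cells were then lysed in TBST with 0.1% Triton X-100, 50 mM NaF and EDTA-free protease inhibitors. Equal protein was run on SDS-PAGE and blotted to PVDF. Primary antibodies (p-Ask1 Thr845, p-JNK Thr183/Tyr185, p-p38 Thr180/Tyr182, p-AMPK Thr172, GRP78, plus total proteins) were applied overnight at 4 °C, followed by HRP secondary and chemiluminescence. Data come from two or three independent experiments.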
In general terms: In western blotting, separated proteins are transferred to a membrane and probed.

A further series has as its system JNK. As to the kind of experiment: JNK phosphorylation, Western blotting. It is filed as cell-based. Conditions: MDA-MB-231 cells, 100 μM, 6 h. In short, it runs like this: as §1
The subject of another series is p53. The series is described as follows: p53 stabilization, Western blotting. The series is classed as cell-based. Conditions: 100 μM, 6 h.
The test system of the next series is p38. As to the kind of experiment: p38 phosphorylation, Western blotting. It is filed as cell-based. Conditions: MDA-MB-231 cells, 100 μM, 6 h. In short, it runs like this:
as §1

Another series has as its system GRP78. The series is described as follows: GRP78 induction. The series is classed as cell-based. Conditions: MDA-MB-231 cells, 100 μM, 6 h. In a few lines:
as §1

For the next series, the system named is AMPK. As to the kind of experiment: AMPK phosphorylation, Western blotting. It is filed as cell-based. Conditions: MDA-MB-231 cells, 100 μM, 6 h. In a few lines: as §1
The next series has as its system MDA-MB-231 cells. As to the kind of experiment: Cell viability, Trypan blue assay. The series is classed as cell-based. Conditions: 48 h, 37 °C, n= 2 independent experiments. In short, it runs like this:
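Viability was scored by Trypan blue exclusion. MDA-MB-231 cells in 6-well plates were treated with the TAT-fused test peptide, a reverse-sequence TAT control or a reference Trx1 inhibitor for 48 h at 37 °C. Cells were washed with PBS, trypsinised and resuspended in medium. They were mixed with 0.4% trypan blue and counted on an automated cell counter. Results are mean ± SD of 2 independent experiments.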

The conditions of series [5]: ref [45], [46]; cited from earlier work.
The subject of series [6] is Trx1. Conditions: ref [44]; cited from earlier work.
Series [7] addresses T3, glutaredoxin 1 (Grx1), human, His-tagged, purified (human, UniProt P35754 1-106).
T3 sequence (looked up): T1 sequence (P35754 1-106)
The series is described as follows: SPR. (In general: Surface plasmon resonance follows binding to a sensor surface in real time, without labels.)

In series [8] the target is T4, thioredoxin 1 (Trx1), human, His-tagged, purified (human, UniProt P10599 1-105).
T4 sequence (looked up): T2 sequence (P10599 1-105)
The series is described as follows: pull-down.

The target of series [9] is T3, glutaredoxin 1 (Grx1), human, …. The series is described as follows: BLI.
The target of series [10] is T4, thioredoxin 1 (Trx1), human, …. As to the kind of experiment: BLI.
The target of series [11] is T3, glutaredoxin 1 (Grx1), human, …. As to the kind of experiment: pull-down.

As usually defined, the IC50 is the concentration at which inhibition is half-maximal. As usually defined, the Kd is the constant that tells how readily two partners part at equilibrium. Lower therefore signals tighter binding.

“Also recorded” adds a separate entry of the source. No end group written: not given here.

As to SHYNYKV [1GP2], the “Inhibition of Grx1 de-glutathionylation” value on Grx1 [1] (Cys-SSG 100 μM substrate, 0.1 M phosphate pH 7.4, peptide 10–200 μM) is listed as “did not have any inhibitory activity”.

Molecule ANHTMQV [1GP3] gave an IC50 on Grx1 [1] of 46 µM. This lies in the double-digit micromolar range.

Regarding RFADPRL [2TP2], the “# of colony” value at Trx1 [2] turned out to be 1.

For the molecule SVGSFSM [2GP1], the “# of colony” value on Grx1 [3] came to 1.

ETRWPNT [2GTP1] returned an IC50 at Grx1 [1] of 11 µM. Also, the Cell permeability entry in series [4] was “poor cell permeability”.

As to `N[C@@H](CCC(=O)N[C@@H](CS)C(=O)NCC(=O)O)C(=O)O` [reduced glutathione], in the series with human Grx1, the “Binding affinity with human Grx1” value is “does not have significant binding affinity”.

Regarding GRYAIPL [2GP2], the “# of colony” value at Grx1 [3] is listed as 2.

As to AMYSRGT [2TP1], at Trx1 [2], the “# of colony” value was found to be 2.

Take SLKTTMP [2TP3]: the “# of colony” value at Trx1 [2] was 1.

As for `CCC(C)SSc1ncc[nH]1` (centres unmarked) [PX-12, sec-butyl 2-imidazoylyl disulfide], the “Disruption of Trx1-Ask1 interaction in cells” value with Trx1-Ask1 interaction was “disrupted the Trx1-Ask1 interaction”. The Ask1 phosphorylation entry in the series on Ask1 is “activated Ask1 by phosphorylation”. The JNK phosphorylation entry in the series with JNK is on record as “induced JNK phosphorylation”. In addition, the p53 stabilization result was “induced p53 stabilization” in the series with p53 (MCF7 cells (wild-type p53, high Trx1)) and “strong stabilization of mutant p53” in the series with p53 (MDA-MB-231 cells (mutant p53 R280K)). Besides, in the series with p38, the p38 phosphorylation result is “without p38 phosphorylation”. Further, in the series on GRP78, the GRP78 induction entry is “induced expression of GRP78”. In addition, the AMPK phosphorylation entry in the series with AMPK is given as “phosphorylation of AMPK”. Moreover, the Cell viability entry in the series with MDA-MB-231 cells is “significantly decreased viability; also recorded: potent cytotoxicity”. Further, the “Anti-tumor activity in clinical evaluation” value in series [5] is “low anti-tumor activity”. For the same molecule, the “Cys residues of Trx1 oxidized or modified” value in the series with Trx1 [6] is “catalytic C32 and redox-sensitive C73”.

For the molecule ANHTMQV (not fully specified (N-terminus); also: biotin, position not given here) [biotin-1GP3], in [7], binding was put at a Kd of 38 ± 2 µM.

Turning to ETRWPNT [non-biotinylated 2GTP1], the binding result in [8] is listed as “binds”.

As to ETRWPNT (not fully specified (N-terminus); also: biotinylated, position not given here) [biotinylated 2GTP1 peptide (biotin-2GTP1)], the Kd in [9] was determined as 1.2 µM; in series [10], 2.5 µM.

For SHYNYKV (not fully specified (N-terminus); also: biotin, position not given here) [biotin-1GP2], the binding result in series [11] is “binds”.
